Experimental findings from PubChem BioAssay AID504509 (Southern Research Specialized Biocontainment Screening …, 2011) are described below.

The source made the active and inactive calls.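 Rule for the calls: active = cell viability under 70% at any tested concentration, a measure not printed in our tables; inactive = the rest.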 Some results are limits rather than exact numbers.

One may read the CC50 as the concentration giving 50% cytotoxicity.

The assay has as its system HEp-2 viability, luminescence, cytotoxicity counter-screen. Briefly: host cell viability for RSV antiviral hits – HEp-2 cells, synthesized compounds, set 6, cytotoxicity control for RSV inhibitor project, dose response (AID 504509). The procedure, abridged: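 Test system: HEp-2 cells without virus; Medium: DMEM/F12; Timing: 6 d at 37 °C; Detection: CellTiter-Glo luminescence reporting cellular ATP; Replication: triplicate.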
Take `COc1ccccc1CNC(=O)[C@@H]1CCCN1S(=O)(=O)c1cccc2cccnc12`: the CC50 is > 50 µM (inactive).
As for `Cc1ccc(Cl)cc1NC(=O)[C@@H]1CCCN1S(=O)(=O)c1cccc2cccnc12`, the CC50 was 9.59 µM.
Take `COc1ccccc1CNC(=O)C1CCN(S(=O)(=O)c2cccc3cccnc23)CC1`: the CC50 was > 50 µM (inactive).
As for `Cc1cccc(C)c1NC(=O)[C@@H]1CCCN1S(=O)(=O)c1cccc2cccnc12`, the CC50 is > 50 µM (inactive).
With `COc1ccccc1NCC(=O)Nc1cc(S(=O)(=O)N2CCOCC2)ccc1N1CCOCC1`, the CC50 is > 50 µM (inactive).
In the case of `COc1cccc(CNC(=O)C2CCN(S(=O)(=O)c3cccc4nonc34)CC2)c1` it was > 50 µM (inactive); in that of `Cc1ccc(C)c(NC(=O)[C@@H]2CCCN2S(=O)(=O)c2cccc3cccnc23)c1`, 50.4 µM.
`Cc1ccc(C(C)(C)C)cc1NC(=O)[C@@H]1CCCN1S(=O)(=O)c1cccc2cccnc12`: the CC50 was 7.18 µM.
In the case of `COc1ccccc1CNC(=O)C1CCN(S(=O)(=O)c2ccccc2)CC1` it was > 50 µM (inactive).
`COCCCNC(=O)c1ccc(Cn2c(=O)c3ccccc3n(Cc3ccccc3)c2=O)cc1`: the CC50 is > 50 µM (inactive).
As for `O=C(O)C1CC=CCC1C(=O)Nc1ccc(S(=O)(=O)N2CCCc3ccccc32)cc1` (configuration not stated), the CC50 is 33 µM.
Next, `COc1ccccc1CNC(=O)C1CCN(Cc2cccc3nonc23)CC1`: > 50 µM (inactive); `Cc1ccc(C(F)(F)F)cc1NC(=O)[C@@H]1CCCN1S(=O)(=O)c1cccc2cccnc12`: 6.92 µM.
`Cc1ccc(C(C)C)cc1NC(=O)[C@@H]1CCCN1S(=O)(=O)c1cccc2cccnc12`: the half-maximal cytotoxic concentration (CC50) was 8.26 µM.
As for `COCCNC(=O)c1ccc(Cn2c(=O)c3ccccc3n(Cc3ccc(C)cc3)c2=O)cc1`, the CC50 was > 50 µM (inactive).
Consider `COc1ccccc1CNC(=O)C1CCN(S(=O)(=O)c2cccc3nonc23)CC1`, for which the CC50 was > 50 µM (inactive).
In the case of `Cc1ccc(Cl)c(NC(=O)[C@@H]2CCCN2S(=O)(=O)c2cccc3cccnc23)c1`, the 50% cytotoxic concentration (CC50) was 9.83 µM.
